# Test results from paper PMC2998342 (Peptides, 2009).
# Where no end group is shown, it is not given here. [ ]: non-standard residue; d: D form. Met(O) = CS(=O)CC[C@H](N)C(=O)O
# Tests used:
# [1] = target: human KCa1.1 channel (HSlo) (Homo sapiens, UniProt Q12791); experiment: Whole-cell patch clamp inhibition of cloned human KCa1.1; type: cell-based; details: read-out: inhibition of outward current
# Method in brief: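 Whole-cell clamp of HEK293 stably expressing N-terminal Flag-tagged human HSlo. Pipette: KCl/EGTA/Hepes-KOH pH 7.2, 0.5 μM free Ca2+. Bath: NaCl-based pH 7.4. Steps from −80 mV to +100 mV (+10 mV, 100 ms), 5 kHz filter, P/5 leak correction, paxilline-resistant current subtracted. Toxin (50 nM) gravity-perfused; −80→+50 mV pulses every 10 s tracked onset/washout. KI from one-site fit; Kd from kinetic ratio.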
# [2] = Biological activity of deprotected IbTx-D19C; details: after selective thiol deprotection using AgBF4; methionine sulfoxide (Met^29)
# KCa1.1 = KCa1.1 (UniProt Q12791); details: cited from earlier work
# KCa1.1, sequence (Q12791 whole entry): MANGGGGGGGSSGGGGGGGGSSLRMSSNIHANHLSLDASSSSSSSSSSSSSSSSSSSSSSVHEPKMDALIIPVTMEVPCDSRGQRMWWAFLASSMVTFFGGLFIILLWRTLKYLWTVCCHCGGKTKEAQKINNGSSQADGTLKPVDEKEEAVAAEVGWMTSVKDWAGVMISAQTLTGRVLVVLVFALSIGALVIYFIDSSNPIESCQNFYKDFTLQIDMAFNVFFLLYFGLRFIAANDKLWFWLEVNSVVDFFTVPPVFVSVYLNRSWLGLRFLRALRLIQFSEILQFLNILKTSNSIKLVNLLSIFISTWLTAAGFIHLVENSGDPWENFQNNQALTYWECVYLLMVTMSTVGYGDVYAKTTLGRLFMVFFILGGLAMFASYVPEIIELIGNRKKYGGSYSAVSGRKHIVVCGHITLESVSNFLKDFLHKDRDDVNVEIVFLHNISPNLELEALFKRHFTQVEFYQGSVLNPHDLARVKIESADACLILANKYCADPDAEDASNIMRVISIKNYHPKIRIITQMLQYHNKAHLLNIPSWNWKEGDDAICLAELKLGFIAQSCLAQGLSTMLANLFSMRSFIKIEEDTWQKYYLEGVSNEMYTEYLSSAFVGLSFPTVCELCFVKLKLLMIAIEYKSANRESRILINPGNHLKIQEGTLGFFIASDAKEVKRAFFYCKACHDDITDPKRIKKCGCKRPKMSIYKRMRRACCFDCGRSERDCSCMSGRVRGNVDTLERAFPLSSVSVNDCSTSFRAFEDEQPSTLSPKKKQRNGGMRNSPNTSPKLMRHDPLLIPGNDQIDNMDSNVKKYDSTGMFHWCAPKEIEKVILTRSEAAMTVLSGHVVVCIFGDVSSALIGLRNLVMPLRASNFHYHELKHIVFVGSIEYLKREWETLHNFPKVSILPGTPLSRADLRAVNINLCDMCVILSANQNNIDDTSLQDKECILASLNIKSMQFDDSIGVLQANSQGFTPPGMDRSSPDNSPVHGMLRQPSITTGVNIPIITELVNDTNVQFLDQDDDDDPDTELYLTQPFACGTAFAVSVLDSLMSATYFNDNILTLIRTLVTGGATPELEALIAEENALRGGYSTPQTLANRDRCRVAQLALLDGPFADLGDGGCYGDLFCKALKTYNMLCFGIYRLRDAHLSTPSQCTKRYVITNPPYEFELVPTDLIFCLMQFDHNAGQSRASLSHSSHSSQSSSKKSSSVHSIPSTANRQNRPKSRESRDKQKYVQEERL
# human KCa1.1 channel (HSlo), sequence (Q12791 whole entry, the tested form may be a part): as the sequence (Q12791 whole entry) above
# iberiotoxin, sequence (P24663 whole entry): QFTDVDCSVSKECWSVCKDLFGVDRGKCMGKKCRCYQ
molecule,measurement,setting,value
CC(C)(O)[C@H]1O[C@H]2CC[C@@]3(C)[C@@](O)(CC[C@H]4Cc5c([nH]c6ccccc56)[C@@]43C)C2=CC1=O [Paxilline],inhibition at 1 µM,[1],> 95%
"IbTx-D19C: biologically inactive form of IbTx-D19C from AgBF4 deprotection of IbTx-D19C-Acm (QFTDVDCSVSKECWSVCKCLFGVDRGKC[Met(O)]GKKCRCYQ; ends and bridges not checked; UniProt P24663 1-37, looked up, variant D19C)",biological activity,[2],biologically inactive
iberiotoxin (from UniProt P24663),Kd,KCa1.1,< 1 nM
